Data set [1] is described as follows: Chemical stability assessed as enzymatic hydrolysis half life in RPMI-1640 culture medium containing heat non-inactivated fetal bovine serum by HPLC analysis. Format: physicochemical. The conditions noted are these: cattle. A digest of the protocol:
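Enzymatic hydrolysis by phosphoesterases was followed in RPMI-1640 containing heat non-inactivated FBS (RPMI/FBS 9:1, v/v).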

Data set [2] in a line: Chemical stability in RPMI-1640 culture medium at 2 uM up to 6 days by HPLC analysis. Format: physicochemical. Conditions: 144 h.
Data set [3] can be described thus: Chemical stability assessed as chemical hydrolysis half life in RPMI-1640 culture medium by HPLC analysis. Format: physicochemical. A digest of the protocol:
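Chemical hydrolysis of the compounds was followed in RPMI-1640 medium alone.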

The nature of data set [4]: Cytotoxicity against human MT4 cells after 96 hrs by MTT assay. In kind it is cell-based. A digest of the protocol:
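Exponentially growing mock-infected MT-4 cells were seeded at 1 × 10⁵ cells/ml in RPMI-1640 with 10% FCS, penicillin G and streptomycin. They were incubated with serial compound dilutions at 37 °C in humidified 5% CO₂, and viability was read by MTT after 96 h. CC50 is the concentration reducing viability by 50%, as the mean of three independent determinations.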
(In general: Tetrazolium assays rely on reduction of a dye to a coloured formazan, in cell work by metabolically active cells.)

The test system of data set [5] is Human immunodeficiency virus 1. Put plainly: Antiviral activity against HIV1 3B infected in human MT4 cells assessed as protection from virus-induced cytopathogenicity after 4 days by MTT assay. The conditions noted are these: Human immunodeficiency virus 1, 3B, MT4, 96 h. Format: functional, organism-based. A digest of the protocol:
(§1)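 MT-4 cells, acutely infected at m.o.i. 0.01, were used to read inhibition of HIV-1-induced cytopathogenicity. Compounds were made as 100 mM DMSO stocks and diluted in culture medium. Viability was read by MTT. EC50 is the concentration giving 50% protection, as the mean (+SD) of three independent determinations.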

The nature of data set [6]: Selectivity index, ratio of CC50 for human MT4 cells to EC50 for HIV1 3B. The conditions noted are these: read-out: Ratio CC50/EC50. In kind it is toxicity, cell-based.
In data set [7] the test system is Human immunodeficiency virus 1. Kind of data set: Antiviral activity against non-nucleoside reverse transcriptase inhibitor-resistant HIV1 bearing reverse transcriptase N119 (Y181C) mutation infected in human MT4 cells assessed as protection from virus-induced cytopathogenicity after 4 days by MTT assay. Format: functional, organism-based. The conditions noted are these: Human immunodeficiency virus 1, MT4, 96 h. A digest of the protocol:
as §1
On the technique in general: Damage to the host cells serves as the signal in cytopathic effect assays.

Data set [8] relates to Human immunodeficiency virus 1. Put plainly: Antiviral activity against non-nucleoside reverse transcriptase inhibitor-resistant HIV1 bearing reverse transcriptase A17 (K103N, Y181C) mutation infected in human MT4 cells assessed as protection from virus-induced cytopathogenicity after 4 days by MTT assay. In kind it is functional, organism-based. The conditions noted are these: Human immunodeficiency virus 1, MT4, 96 h. The method in brief: as §1

For data set [9], the system named is Human immunodeficiency virus 1. Put plainly: Antiviral activity against efavirenz-resistant HIV1 infected in human MT4 cells assessed as protection from virus-induced cytopathogenicity after 4 days by MTT assay. The conditions noted are these: Human immunodeficiency virus 1, MT4, 96 h. In kind it is functional, organism-based. The method in brief: as §1
Data set [10] has as its system Human immunodeficiency virus 1. Put plainly: Antiviral activity against azidothymidine-resistant HIV1 infected in human MT4 cells assessed as protection from virus-induced cytopathogenicity after 4 days by MTT assay. In kind it is functional, organism-based. The conditions noted are these: Human immunodeficiency virus 1, MT4, 96 h. The method in brief: as §1
Data set [11] deals with Human immunodeficiency virus 1. Put plainly: Antiviral activity against MDR1-resistant HIV1 infected in human MT4 cells assessed as protection from virus-induced cytopathogenicity after 4 days by MTT assay. The conditions noted are these: Human immunodeficiency virus 1, MT4, 96 h. Format: functional, organism-based. The method in brief: as §1

The structures appear in SMILES notation. A value given as a limit tells only on which side of the number the result lay.

One may read the half-life as how long it takes for the measured level to halve. For `Cc1ccc(OP(=O)(O)OC[C@H]2O[C@@H](n3cc(C)c(=O)[nH]c3=O)C[C@@H]2N=[N+]=[N-])cn1`, the half-life in data set [1] amounted to 28.9 h. Besides, the Stability result in [2] is recorded as “Stable”.

Turning to `Nc1ncnc2c1ncn2[C@H]1CC[C@@H](COP(=O)(O)Oc2cccnc2)O1`, the half-life in [1] worked out at 64.2 h. Also, the Stability result in [2] was “Stable”.

In the case of `Cc1cn([C@H]2C[C@H](N=[N+]=[N-])[C@@H](COP(=O)(O)Oc3ccncc3)O2)c(=O)[nH]c1=O`, in data set [1], the half-life amounted to 8.07 h. Also, the Stability entry in data set [2] is given as “Stable”.

On to `Cc1ncccc1OP(=O)(O)OC[C@H]1O[C@@H](n2cc(C)c(=O)[nH]c2=O)C[C@@H]1N=[N+]=[N-]`, for which the half-life in data set [1] was 15.8 h. Moreover, in data set [2], the Stability result was “Stable”.

In the case of `Cc1cn([C@H]2C[C@H](N=[N+]=[N-])[C@@H](COP(=O)(O)Oc3ccc(Cl)cc3Cl)O2)c(=O)[nH]c1=O`, the half-life in data set [1] turned out to be 3.03 h. Further, the Stability entry in data set [2] is recorded as “Stable”.

On to `Cc1cn([C@H]2C[C@H](N=[N+]=[N-])[C@@H](COP(=O)(O)Oc3cccnc3Cl)O2)c(=O)[nH]c1=O`, for which the half-life in [1] was 16.3 h. Moreover, the Stability entry in [2] is recorded as “Stable”.

As for `Nc1ncnc2c1ncn2[C@H]1CC[C@@H](COP(=O)(O)Oc2ccccc2)O1`, the half-life in data set [1] is 36.1 h. The Stability entry in data set [2] is reported as “Stable”.

For the molecule `Cc1cn([C@H]2C[C@H](N=[N+]=[N-])[C@@H](COP(=O)(O)Oc3ccc(C#N)cc3)O2)c(=O)[nH]c1=O`, in data set [1], the half-life came to 7.08 h. For the same molecule, in data set [2], the Stability entry is given as “Stable”.

As to `O=c1ccn([C@H]2CC[C@@H](COP(=O)(O)Oc3ccccc3)O2)c(=O)[nH]1`, the half-life in data set [1] stood at 25.1 h. The Stability result in [2] is “Stable”.

`O=c1ccn([C@H]2CC[C@@H](COP(=O)(O)Oc3cccnc3)O2)c(=O)[nH]1`: the half-life in data set [1] amounted to 50.2 h. In addition, in data set [2], the Stability entry is recorded as “Stable”.

On to `O=c1ccn([C@H]2CC[C@@H](COP(=O)(O)Oc3ccncc3)O2)c(=O)[nH]1`, for which the half-life in data set [1] came to 23.6 h. In data set [2], the Stability entry is listed as “Stable”.

In the case of `Cc1cn([C@H]2C[C@H](N=[N+]=[N-])[C@@H](COP(=O)(O)Oc3cncc(Cl)c3)O2)c(=O)[nH]c1=O`, the half-life in data set [1] came out at 7.27 h. Also, the Stability result in [2] is on record as “Stable”.

Take `Cc1cn([C@H]2C[C@H](N=[N+]=[N-])[C@@H](COP(=O)(O)Oc3ccc(Br)cc3)O2)c(=O)[nH]c1=O`: the half-life in [1] is 7.97 h. Moreover, the Stability result in [2] is given as “Stable”.

Take `Cc1cn([C@H]2C[C@H](N=[N+]=[N-])[C@@H](COP(=O)(O)Oc3ccccc3)O2)c(=O)[nH]c1=O`: in [1], the half-life was 9.47 h. Besides, the Stability result in data set [2] is recorded as “Stable”.

As a reminder, the CC50 is the concentration giving 50% cytotoxicity. A high value points to better tolerance by the cells. A word on the EC50: it is the concentration at which the effect is half-maximal. Take `Cc1cn([C@H]2C[C@H](N=[N+]=[N-])[C@@H](COP(=O)(Oc3ccncc3)Oc3cccnc3)O2)c(=O)[nH]c1=O` (stereo partly drawn): the half-life in data set [3] is 8.55 h. Also, the cytotoxic concentration (CC50) at 96 h in data set [4] was > 100000 nM. For the same molecule, the half-maximal effective concentration (EC50) is 20 nM in [5]; 10 nM in data set [7]; 7 nM in data set [8]; 10 nM in data set [9]; 2300 nM in [10]; 1200 nM in data set [11]. Further, in data set [6], the selectivity ratio was > 5000.

As to `Cc1cn([C@H]2C[C@H](N=[N+]=[N-])[C@@H](COP(=O)(O)Oc3ccc(Cl)cc3)O2)c(=O)[nH]c1=O`, in [1], the half-life was found to be 5.5 h. For the same molecule, in [2], the Stability result was “Stable”.

Take `O=c1ccn([C@H]2CC[C@@H](COP(=O)(Oc3ccccc3)Oc3cccnc3)O2)c(=O)[nH]1` (stereo partly drawn): the half-life in [3] is 64.2 h. Besides, in [4], the 50% cytotoxic concentration (CC50) at 96 h is > 100000 nM. For the same molecule, the concentration giving a half-maximal response (EC50) in data set [5] is 38000 nM; in data set [7] it was 30000 nM; in data set [8], 11000 nM; in data set [9], 20000 nM; in [10] it was > 100000 nM; in data set [11], > 100000 nM. Moreover, the selectivity ratio in data set [6] is > 2.

Regarding `Cc1cn([C@H]2C[C@H](N=[N+]=[N-])[C@@H](COP(=O)(O)Oc3cccnc3)O2)c(=O)[nH]c1=O`, the half-life in data set [1] was found to be 3.88 h. In data set [2], the Stability result was “Stable”.

For `Cc1cn([C@H]2C[C@H](N=[N+]=[N-])[C@@H](COP(=O)(Oc3ccccc3)Oc3cccnc3Cl)O2)c(=O)[nH]c1=O` (stereo partly drawn), in [3], the half-life was found to be 16.1 h. Besides, the CC50 at 96 h in data set [4] was ≥ 100000 nM. The EC50 in data set [5] turned out to be 30 nM; in [7], 20 nM; in data set [8] it was 10 nM; in data set [9], 10 nM; in [10] it was 1200 nM; in data set [11], 400 nM. In addition, the selectivity ratio in [6] is > 3330.

Consider `Cc1cn([C@H]2C[C@H](N=[N+]=[N-])[C@@H](COP(=O)(Oc3ccccc3)Oc3cncc(Cl)c3)O2)c(=O)[nH]c1=O` (stereo partly drawn), for which, in data set [3], the half-life was 25.1 h. The same molecule had a half-maximal cytotoxic concentration (CC50) at 96 h in [4] of 100000 nM. Also, the EC50 in data set [5] was determined as 40 nM; in data set [7] it was 50 nM; in [8], 10 nM; in [9], 10 nM; in data set [10], 1500 nM; in data set [11] it was 600 nM. Further, the selectivity ratio in data set [6] is 2500.

The record behind these values is ChEMBL document CHEMBL1151848, “Aryl nucleoside H-phosphonates. Part 16: synthesis and anti-HIV-1 activity of di-aryl nucleoside phosphotriesters” (Bioorg Med Chem, 2009).
